Measured values taken from ChEMBL document CHEMBL1128345, “Derivatives of 2-[[N-(Aminocarbonyl)-N-hydroxyamino]methyl]-1,4- benzodioxan as orally active 5-lipoxygenase inhibitors” (J Med Chem, 1995).
Where “and” joins values, the source holds several entries; their conditions need not be identical. Equal entries are not always repeated.

Key:
[1] = target: T1, Polyunsaturated fatty acid 5-lipoxygenase (Homo sapiens) (UniProt P09917); assay: Ex vivo inhibition of 5-LO was determined by the measurement of A-23187-stimulated LTB4 production in dog blood at 6.0h, following intravenous administration at the dose of 1.0 mg/kg; type: functional, organism-based; parameters: dose 1 mg/kg; conditions: Canis lupus familiaris, target entry is the homologue from another species
T1 sequence (whole entry): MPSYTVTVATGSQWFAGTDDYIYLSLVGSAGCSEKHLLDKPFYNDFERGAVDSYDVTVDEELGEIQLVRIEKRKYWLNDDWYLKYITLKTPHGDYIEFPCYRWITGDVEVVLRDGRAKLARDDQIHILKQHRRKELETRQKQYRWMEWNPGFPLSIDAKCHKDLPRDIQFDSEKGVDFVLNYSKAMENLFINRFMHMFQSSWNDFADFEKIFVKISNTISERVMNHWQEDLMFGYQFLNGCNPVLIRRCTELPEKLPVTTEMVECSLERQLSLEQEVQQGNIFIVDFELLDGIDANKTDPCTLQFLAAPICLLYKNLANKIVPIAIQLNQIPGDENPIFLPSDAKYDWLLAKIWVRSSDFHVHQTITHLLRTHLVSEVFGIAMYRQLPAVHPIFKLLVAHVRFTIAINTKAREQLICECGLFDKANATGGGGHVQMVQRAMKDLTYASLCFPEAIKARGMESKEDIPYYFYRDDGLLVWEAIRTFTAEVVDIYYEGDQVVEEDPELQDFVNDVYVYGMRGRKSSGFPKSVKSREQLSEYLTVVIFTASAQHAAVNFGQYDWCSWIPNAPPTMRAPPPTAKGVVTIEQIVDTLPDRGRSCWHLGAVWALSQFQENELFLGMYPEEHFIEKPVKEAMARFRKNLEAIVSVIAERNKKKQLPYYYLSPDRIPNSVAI
Method in brief: (§1)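 Dogs received a single iv dose. Whole blood was sampled at the stated time after dosing and stimulated ex vivo with calcium ionophore A23187. LTB4 was quantitated by radioimmunoassay. Percent inhibition was calculated against each animal's pre-dose LTB4 value. One to three experiments were run per dose.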

[2] = target: T1, Polyunsaturated fatty acid 5-lipoxygenase (Homo sapiens); assay: Ex vivo inhibition of 5-lipoxygenase was determined by the measurement of A-23187-stimulated LTB4 production in dog blood at 0.25h, following intravenous administration at the dose of 1.0 mg/kg; type: functional, organism-based; parameters: dose 1 mg/kg; conditions: Canis lupus familiaris, target entry is the homologue from another species
Method in brief: (§2)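 Dog ex vivo assay: compound given as a single iv dose. Whole blood drawn at set times after dosing was stimulated ex vivo with calcium ionophore A23187. LTB4 was quantitated by radioimmunoassay. Percent inhibition at each time point was calculated against the LTB4 value before dosing. n = 1–3 experiments per compound.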

[3] = target: T1, Polyunsaturated fatty acid 5-lipoxygenase (Homo sapiens); assay: Ex vivo inhibition of 5-lipoxygenase was determined by the measurement of A-23187-stimulated LTB4 production in dog blood at 0.08h, following intravenous administration at the dose of 1.0 mg/kg; type: functional, organism-based; parameters: dose 1 mg/kg; conditions: Canis lupus familiaris, target entry is the homologue from another species; method in brief: as §1
[4] = Duration of action was defined as the period of time from maximum inhibition of A-23187-stimulated LTB4 formation to the time where 50% of maximum inhibition is reached
Method in brief: (§3)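 Dogs got a single iv or oral dose. Whole blood was drawn at set times afterwards and stimulated ex vivo with the calcium ionophore A23187. LTB4 was measured by radioimmunoassay, and inhibition was taken as the change from the pre-dose LTB4 value. DA, the time from maximum inhibition to 50% of maximum, was read graphically from the plot of percent inhibition vs time.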

[5] = target: T1, Polyunsaturated fatty acid 5-lipoxygenase (Homo sapiens); assay: Ex vivo inhibition of 5-lipoxygenase was determined by the measurement of A-23187-stimulated LTB4 production in dog blood at 1.0h, following intravenous administration at the dose of 1.0 mg/kg; type: functional, organism-based; parameters: dose 1 mg/kg; conditions: Canis lupus familiaris, target entry is the homologue from another species; method in brief: as §1
[6] = target: T1, Polyunsaturated fatty acid 5-lipoxygenase (Homo sapiens); assay: Ex vivo inhibition of 5-LO was determined by the measurement of A-23187-stimulated LTB4 production in dog blood at 9.0h, following intravenous administration at the dose of 1.0 mg/kg; type: functional, organism-based; parameters: dose 1 mg/kg; conditions: Canis lupus familiaris, target entry is the homologue from another species; method in brief: as §1
[7] = target: T1, Polyunsaturated fatty acid 5-lipoxygenase (Homo sapiens); assay: Ex vivo inhibition of 5-LO was determined by the measurement of A-23187-stimulated LTB4 production in dog blood at 24h, following intravenous administration at the dose of 1.0 mg/kg; type: functional, organism-based; parameters: dose 1 mg/kg; conditions: Canis lupus familiaris, target entry is the homologue from another species; method in brief: as §1
[8] = target: T1, Polyunsaturated fatty acid 5-lipoxygenase (Homo sapiens); assay: Ex vivo inhibition of 5-lipoxygenase was determined by the measurement of A-23187-stimulated LTB4 production in dog blood at 0.5h, following intravenous administration at the dose of 1.0 mg/kg; type: functional, organism-based; parameters: dose 1 mg/kg; conditions: Canis lupus familiaris, target entry is the homologue from another species; method in brief: as §1
[9] = target: T1, Polyunsaturated fatty acid 5-lipoxygenase (Homo sapiens); assay: Ex vivo inhibition of 5-lipoxygenase was determined by the measurement of A-23187-stimulated LTB4 production in dog blood at 6.0h, following intravenous administration at the dose of 1.0 mg/kg; type: functional, organism-based; parameters: dose 1 mg/kg; conditions: Canis lupus familiaris, target entry is the homologue from another species; method in brief: as §1
[10] = target: T1, Polyunsaturated fatty acid 5-lipoxygenase (Homo sapiens); assay: Ex vivo inhibition of 5-lipoxygenase was determined by the measurement of A-23187-stimulated LTB4 production in dog blood at 9.0h, following intravenous administration at the dose of 1.0 mg/kg; type: functional, organism-based; parameters: dose 1 mg/kg; conditions: Canis lupus familiaris, target entry is the homologue from another species; method in brief: as §1
[11] = target: T1, Polyunsaturated fatty acid 5-lipoxygenase (Homo sapiens); assay: Ex vivo inhibition of 5-lipoxygenase was determined by the measurement of A-23187-stimulated LTB4 production in dog blood at 24h, following intravenous administration at the dose of 1.0 mg/kg; type: functional, organism-based; parameters: dose 1 mg/kg; conditions: Canis lupus familiaris, target entry is the homologue from another species; method in brief: as §1
[12] = Duration of action of 5-LO was defined as the period of time from maximum inhibition of A-23187-stimulated LTB4 formation to the time where 50% of maximum inhibition is reached; method in brief: as §3
[13] = target: T1, Polyunsaturated fatty acid 5-lipoxygenase (Homo sapiens); assay: Ex vivo inhibition of 5-LO was determined by the measurement of A-23187-stimulated LTB4 production in dog blood at 0.25h, following intravenous administration at the dose of 1.0 mg/kg; type: functional, organism-based; parameters: dose 1 mg/kg; conditions: Canis lupus familiaris, target entry is the homologue from another species; method in brief: as §2
[14] = target: T1, Polyunsaturated fatty acid 5-lipoxygenase (Homo sapiens); assay: Ex vivo inhibition of 5-LO was determined by the measurement of A-23187-stimulated LTB4 production in dog blood at 0.08h, following intravenous administration at the dose of 1.0 mg/kg; type: functional, organism-based; parameters: dose 1 mg/kg; conditions: Canis lupus familiaris, target entry is the homologue from another species; method in brief: as §1
[15] = target: T1, Polyunsaturated fatty acid 5-lipoxygenase (Homo sapiens); assay: Ex vivo inhibition of 5-LO was determined by the measurement of A-23187-stimulated LTB4 production in dog blood at 3.0h, following intravenous administration at the dose of 1.0 mg/kg; type: functional, organism-based; parameters: dose 1 mg/kg; conditions: Canis lupus familiaris, target entry is the homologue from another species; method in brief: as §1
[16] = target: T1, Polyunsaturated fatty acid 5-lipoxygenase (Homo sapiens); assay: Ex vivo inhibition of 5-LO was determined by the measurement of A-23187-stimulated LTB4 production in dog blood at 1.0h, following intravenous administration at the dose of 1.0 mg/kg; type: functional, organism-based; parameters: dose 1 mg/kg; conditions: Canis lupus familiaris, target entry is the homologue from another species; method in brief: as §1
[17] = target: T1, Polyunsaturated fatty acid 5-lipoxygenase (Homo sapiens); assay: Ex vivo inhibition of 5-LO was determined by the measurement of A-23187-stimulated LTB4 production in dog blood at 0.5h, following intravenous administration at the dose of 1.0 mg/kg; type: functional, organism-based; parameters: dose 1 mg/kg; conditions: Canis lupus familiaris, target entry is the homologue from another species; method in brief: as §1

Compound	inhibition [1] [%]	inhibition [2] [%]	inhibition [3] [%]	Duration of action [4]	inhibition [5] [%]	inhibition [6] [%]	inhibition [7] [%]	inhibition [8] [%]	inhibition [9] [%]	inhibition [10]	inhibition [11] [%]	Duration of action [12] [h]	inhibition [13] [%]	inhibition [14] [%]	inhibition [15] [%]	inhibition [16] [%]	inhibition [17] [%]
CCCCNC(=O)N(O)CC1COc2ccccc2O1 (stereo unspecified)		100	100	0.7 h	45			64	0								
CNC(=O)N(O)CC1COc2ccc(Oc3ccccc3)cc2O1 (stereo unspecified)		100	100	1.5 h	74			98	0	9%	0						
CC(c1cc2ccccc2s1)N(O)C(N)=O (stereo unspecified) [ZILEUTON]		94	96	8.5 h and 9.8 h	87			91	56	47%	27						
NC(=O)N(O)CC1COc2cc(Oc3ccccc3)ccc2O1 (stereo unspecified)	1			1.7 h		9	2						100	100	14	98	100

Continued, values first:

inhibition [1] [%]	inhibition [2] [%]	inhibition [3] [%]	Duration of action [4]	inhibition [5] [%]	inhibition [6] [%]	inhibition [7] [%]	inhibition [8] [%]	inhibition [9] [%]	inhibition [10]	inhibition [11] [%]	Duration of action [12] [h]	inhibition [13] [%]	inhibition [14] [%]	inhibition [15] [%]	inhibition [16] [%]	inhibition [17] [%]	Compound
15	100	100	3.8 h and 3.7 h	100	0	0	100										NC(=O)N(O)C[C@@H]1COc2ccc(Oc3ccc(F)cc3)cc2O1
	98	94	8.2 h and 8.5 h	92			94	63	34% and 48%	17							NC(=O)N(O)CC1COc2ccc(Oc3ccc(F)cc3)cc2O1 (stereo unspecified)
	100	100	4 h	100			100	22	0%	4							NC(=O)N(O)CC1COc2ccc(Oc3ccccc3)cc2O1 (stereo unspecified)
											8.4						NC(=O)N(O)C[C@H]1COc2ccc(Oc3ccc(F)cc3)cc2O1
